The text below walks through data of PubChem BioAssay AID588804 (The Scripps Research Institute Molecular Screening Center, 2011).

The test is described as follows: cytotoxicity in Neuro-2A cells, dose response, cytotoxicity control for PME-1 inhibitor project, cell-based, WST-1 absorbance, serum-free and serum media (AID 588804). The following applies: Neuro-2A viability, 48 h. An outline of the steps: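 test system = Neuro-2A murine neuroblastoma cells | read-out basis = % surviving cells and CC50 from three-parameter sigmoidal fit | control set = compound-free cells as high control, no-cell wells as low | detection = colorimetric WST-1 formazan absorbance | incubation = cells grown 36 h before dosing, 48 h compound exposure at 37 °C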

Activity calls are given as the source filed them.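 The calls were made as follows: active = In either cell panel, a half-cytotoxic dose CC50 of 5 µM or lower marks a compound as cytotoxic; inactive = Both panels show CC50 exceeding 5 µM.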

`CCCOC(=O)N1C(=O)[C@@](CC)(c2ccc(C)cc2)N1C(=O)OCCC`: the CC50 is > 10 µM (inactive) (with serum) and > 10 µM (inactive) (without serum).

Turning to `CC[C@@]1(c2ccc(C)cc2)C(=O)N(C(=O)OC(C)C)N1C(=O)OC(C)C`, the CC50 is > 10 µM (inactive) (with serum) and > 10 µM (inactive) (without serum).

For `CC[C@@]1(c2ccc(Cl)cc2)C(=O)N(C(=O)OC)N1C(=O)OC`, the CC50 runs as follows: (with serum) > 10 µM (inactive); (without serum) > 10 µM (inactive).

As a reminder, the CC50 is the concentration at which the toxic effect on the cells reaches its halfway point.
